Source: ChEMBL document CHEMBL4014337, “Antimalarial Inhibitors Targeting Serine Hydroxymethyltransferase (SHMT) with in Vivo Efficacy and Analysis of their Binding Mode Based on X-ray Cocrystal Structures” (J Med Chem, 2017)

Legend:
[1] = Partition coefficient, logD of compound at pH 7.4 by HPLC analysis; type: physicochemical; conditions: octanol/water
Outline: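 logD at pH 7.4 measured by HPLC.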

[2] = Kinetic solubility of the compound in pH 2 HCl after 30 mins by nephelometry; type: physicochemical; conditions: buffer, pH 2, 0.5 h
[3] = Kinetic solubility of the compound in pH 6.5 phosphate buffer after 30 mins by nephelometry; type: physicochemical; conditions: pH 6.5, 0.5 h
[4] = Cytotoxicity against human HepG2 cells after 72 hrs by CyQuant-Direct reagent based fluorescence assay; type: cell-based
Salmonella typhimurium = assay: Mutagenicity in Salmonella typhimurium TA98 assessed as increase in number of revertant colonies at 1250 to 5000 ug/ml in absence of ariclor-induced rat liver S9 fraction by Ames test relative to control; type: toxicity; conditions: salmonella enterica subsp. enterica serovar typhimurium
Outline: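 Ames plate incorporation test run in two independent experiments across five Salmonella strains, with and without metabolic activation. Revertant colonies were counted per plate and compared with concurrent vehicle controls. A reproducible increase of ≥2-fold in revertant colony number over vehicle control was scored as evidence of mutagenicity.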

SMILES	logD [1]	Kinetic_solubility [2]	Kinetic_solubility [3]	IC20 at 72 h [4] [µM]	fold change (FC) (Salmonella typhimurium)
Cc1[nH]nc2c1C(c1cc(N3CC4CCCC4C3)cc(C(F)(F)F)c1)(C(C)C)C(C#N)=C(N)O2 (racemic)	–	Soluble	Soluble	–	–
Cc1[nH]nc2c1C(c1cc(F)cc(N3CCC(C(=O)O)CC3)c1)(C(C)C)C(C#N)=C(N)O2 (racemic)	1.2	–	–	–	–
Cc1[nH]nc2c1C(c1cc(-c3cccnc3)cc(C(F)(F)F)c1)(C(C)C)C(C#N)=C(N)O2 (racemic)	–	–	–	18.9	–
Cc1[nH]nc2c1C(c1cc(F)cc(N3CCOCC3)c1)(C(C)C)C(C#N)=C(N)O2 (racemic)	–	Soluble	Soluble	–	–
Cc1[nH]nc2c1C(c1cc(N3CCC(C(=O)O)CC3)cc(C(F)(F)F)c1)(C(C)C)C(C#N)=C(N)O2 (racemic)	1.6	Soluble	Soluble	–	–
Cc1[nH]nc2c1C(c1cc(N3CCS(=O)(=O)CC3)cc(C(F)(F)F)c1)(C(C)C)C(C#N)=C(N)O2 (racemic)	–	Soluble	Soluble	–	–
COc1ccc(-c2cc(C(F)(F)F)cc(C3(C(C)C)C(C#N)=C(N)Oc4n[nH]c(C)c43)c2)cc1C(=O)O (racemic)	1.7	Soluble	Soluble	–	–

Further lines, with some results ahead:

logD [1]	Kinetic_solubility [2]	Kinetic_solubility [3]	SMILES	IC20 at 72 h [4] [µM]	fold change (FC) (Salmonella typhimurium)
1.8	–	–	Cc1[nH]nc2c1C(c1cc(-c3cccc(C(=O)O)c3)cc(C(F)(F)F)c1)(C(C)C)C(C#N)=C(N)O2 (racemic)	–	–
–	Soluble	Soluble	Cc1[nH]nc2c1C(c1cc(F)cc(-c3ccncc3)c1)(C(C)C)C(C#N)=C(N)O2 (racemic)	–	–
1.4	–	–	Cc1[nH]nc2c1C(c1cc(C#N)cc(-c3cccc(C(=O)O)c3)c1)(C(C)C)C(C#N)=C(N)O2 (racemic)	–	–
1.5	Soluble	Soluble	Cc1[nH]nc2c1C(c1cc(F)cc(-c3cccc(C(=O)O)c3)c1)(C(C)C)C(C#N)=C(N)O2 (racemic)	–	>= 2
